ChEMBL document CHEMBL1938254, “Semisynthetic neoboutomellerone derivatives as ubiquitin-proteasome pathway inhibitors” (Bioorg Med Chem, 2012)
“And” between values parts separate entries of the source, which are not always exact repeats. Equal entries are not always repeated.

Assays:
Type in all cases: cell-based
[1] = Inhibition of peptide-glutamyl-peptide-hydrolyzing activity of 20S proteasome in human DLD1 cells transfected with 4Ub-Luc gene using Z-Leu-Leu-Glu-AMC as substrate after 6 hrs by spectrofluorometric analysis; conditions: dld-1
Outline: (§1)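 DLD-1 4Ub-Luc cells seeded at 10⁴ cells/well, exposed to compound or solvent for 6 h, then 30 min in reaction buffer (30 mM Tris–HCl pH 7.5, 1 mM ATP). Chymotrypsin-like and PGPH activities read with specific fluorogenic substrates.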

[2] = Inhibition of chymotrypsin-like activity of 20S proteasome in human DLD1 cells transfected with 4Ub-Luc gene using Succinyl-Leu-Leu-Val-Tyr-AMC as substrate after 6 hrs by spectrofluorometric analysis; conditions: dld-1; outline: as §1
DLD-1 [3] = assay: Inhibition of 20S proteasome in human DLD1 cells transfected with 4Ub-Luc gene assessed as bioluminescence induction factor at 1 uM after 8 hrs by luciferase reporter gene assay relative to epoxomicin
Outline: (§2)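 Stably transfected DLD-1 cells expressing 4Ub-Luc reporter, cultured in MEM with 5% heat-inactivated serum. Seeded at 10⁴ cells/well and treated with compound or solvent for 8 h. Luciferase activity in lysates read by luminometer. Induction factor = signal of treated over untreated cells, normalised to epoxomicin at 10^-7 M run in parallel (set to 100). IF ≥10 counted active.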

DLD-1 [4] = assay: Inhibition of 20S proteasome in human DLD1 cells transfected with 4Ub-Luc gene assessed as bioluminescence induction factor at 5 uM after 8 hrs by luciferase reporter gene assay relative to epoxomicin; outline: as §2
DLD-1 [5] = assay: Inhibition of 20S proteasome activity in human DLD1 cells transfected with 4Ub-Luc gene assessed as bioluminescence induction factor at 10 uM after 8 hrs by luciferase reporter gene assay relative to epoxomicin; outline: as §2
DLD-1 [6] = assay: Inhibition of 20S proteasome in human DLD1 cells transfected with 4Ub-Luc gene assessed as bioluminescence induction factor at 0.5 uM after 8 hrs by luciferase reporter gene assay relative to epoxomicin; outline: as §2

SMILES | IC50 [1] | IC50 [2] | fold change (FC) (DLD-1 [3]) | fold change (FC) (DLD-1 [4]) | fold change (FC) (DLD-1 [5]) | fold change (FC) (DLD-1 [6])
C=C(C(=O)[C@H](OC(C)=O)[C@@H](C)[C@H]1[C@@H](OC(C)=O)C[C@@]2(C)[C@@H]3CC[C@H]4[C@H](C)/C(=N/OCc5ccccc5)C=C[C@@]45C[C@@]35CC[C@]12C)[C@@H](C)CO | 11 µM | 10 µM | 0.8 | 12 | 5.6 | 
COCC(C(=O)[C@H](O)[C@@H](C)[C@H]1[C@@H](OC(C)=O)C[C@@]2(C)[C@@H]3CC[C@H]4[C@H](C)C(=O)C=C[C@@]45C[C@@]35CC[C@]12C)[C@@H](C)CO (some centres not stated) |  |  | 1.1 | 1.2 | 2.6 | 0.9
C=C(C(=O)[C@H](O)[C@@H](C)[C@H]1[C@@H](OC(C)=O)C[C@@]2(C)[C@@H]3CC[C@H]4[C@H](C)C(=O)C=C[C@@]45C[C@@]35CC[C@]12C)[C@@H](C)COC(=O)N1CCN(C)CC1 | 12 µM | 12 µM |  |  |  | 
C=C(C(=O)[C@H](OC(C)=O)[C@@H](C)[C@H]1[C@@H](OC(C)=O)C[C@@]2(C)[C@@H]3CC[C@H]4[C@H](C)/C(=N/O)C=C[C@@]45C[C@@]35CC[C@]12C)[C@@H](C)CO |  |  | 1 | 103 |  | 1
C=C(C(=O)[C@H](O)[C@@H](C)[C@H]1[C@@H](OC(C)=O)C[C@@]2(C)[C@@H]3CC[C@H]4[C@H](C)C(=O)C=C[C@@]45C[C@@]35CC[C@]12C)[C@@H](C)COC(=O)CN(C)C [listing 3 of 3 here] |  |  | 22 and 17 | 35 and 34 | 6.8 and 4 | 1.3
C=C(C(=O)[C@H](OC(C)=O)[C@@H](C)[C@H]1[C@@H](OC(C)=O)C[C@@]2(C)[C@@H]3CC[C@H]4[C@H](C)C(=O)C=C[C@@]45C[C@@]35CC[C@]12C)[C@@H](C)COP(=O)(O)O | > 1000 µM | 92 µM | 0.9 and 1 | 3 and 4.4 | 46 and 51 | 
C=C(C(=O)[C@H](OC(C)=O)[C@@H](C)[C@H]1[C@@H](OC(C)=O)C[C@@]2(C)[C@@H]3CC[C@H]4[C@H](C)C(=O)C=C[C@@]45C[C@@]35CC[C@]12C)[C@@H](C)C(=O)O |  |  | 1 | 1.4 | 16 | 
C=C(C(=O)[C@H](OC(=O)CNC(=O)OC(C)(C)C)[C@@H](C)[C@H]1[C@@H](OC(C)=O)C[C@@]2(C)[C@@H]3CC[C@H]4[C@H](C)C(=O)C=C[C@@]45C[C@@]35CC[C@]12C)[C@@H](C)CO |  |  | 14 | 36 | 5 | 2
CONCC(C(=O)[C@H](OC(C)=O)[C@@H](C)[C@H]1[C@@H](OC(C)=O)C[C@@]2(C)[C@@H]3CC[C@H]4[C@H](C)C(=O)C=C[C@@]45C[C@@]35CC[C@]12C)[C@@H](C)CO (some centres not stated) |  |  | 1.1 | 1.2 | 4.9 | 
C=C(C(=O)[C@H](OC(C)=O)[C@@H](C)[C@H]1[C@@H](OC(C)=O)C[C@@]2(C)[C@@H]3CC[C@H]4[C@H](C)C(=O)C=C[C@@]45C[C@@]35CC[C@]12C)[C@@H](C)COS(=O)(=O)O |  |  | 1.4 | 1.4 | 1.6 | 
C=C(C(=O)[C@H](O)[C@@H](C)[C@H]1[C@@H](OC(C)=O)C[C@@]2(C)[C@@H]3CC[C@H]4[C@H](C)C(=O)CC[C@@]45C[C@@]35CC[C@]12C)[C@@H](C)CO |  |  | 1.2 | 10 | 77 | 
C=C(C(=O)[C@H](OC(C)=O)[C@@H](C)[C@H]1[C@@H](OC(C)=O)C[C@@]2(C)[C@@H]3CC[C@H]4[C@H](C)C(=O)C=C[C@@]45C[C@@]35CC[C@]12C)[C@@H](C)COC(=O)CNCCCNCCCCNCCCN |  |  | 1.1 | 1.4 | 11 | 
C=C(C(=O)[C@H](OC(C)=O)[C@@H](C)[C@H]1[C@@H](OC(C)=O)C[C@@]2(C)[C@@H]3CC[C@H]4[C@H](C)C(=O)C(O)C(O)[C@@]45C[C@@]35CC[C@]12C)[C@@H](C)COCC(O)CO (some centres not stated) |  |  | 1.1 | 32 | 48 | 

Now from value to molecule, other results behind:

IC50 [1] | IC50 [2] | SMILES | fold change (FC) (DLD-1 [3]) | fold change (FC) (DLD-1 [4]) | fold change (FC) (DLD-1 [5]) | fold change (FC) (DLD-1 [6])
23 µM | 19 µM | C=C(C(=O)[C@H](O)[C@@H](C)[C@H]1[C@@H](OC(C)=O)C[C@@]2(C)[C@@H]3CC[C@H]4[C@H](C)C(=O)C=C[C@@]45C[C@@]35CC[C@]12C)[C@@H](C)COC(=O)CN(C)C [listing 1 of 3 here] |  |  |  | 
> 1000 µM | > 1000 µM | CC(=O)O[C@H]1C[C@@]2(C)[C@@H]3CC[C@H]4[C@H](C)C(=O)C=C[C@@]45C[C@@]35CC[C@]2(C)[C@H]1[C@H](C)[C@@H](OC(C)=O)C(=O)C=C(C)C | 1.1 | 34 | 44 | 
22 µM | 17 µM | C=C(C(=O)[C@H](O)[C@@H](C)[C@H]1[C@@H](OC(C)=O)C[C@@]2(C)[C@@H]3CC[C@H]4[C@H](C)C(=O)C=C[C@@]45C[C@@]35CC[C@]12C)[C@@H](C)COC(=O)CN(C)C [listing 2 of 3 here] |  |  |  | 
> 1000 µM | > 1000 µM | CC(=O)O[C@H]1C[C@@]2(C)[C@@H]3CC[C@H]4[C@H](C)C(=O)C=C[C@@]45C[C@@]35CC[C@]2(C)[C@H]1[C@H](C)[C@@H](O)C(=O)C=C(C)C | 1.1 | 5.2 | 53 | 
> 1000 µM | 92 µM | C=C(C(=O)[C@H](OC(C)=O)[C@@H](C)[C@H]1[C@@H](OC(C)=O)C[C@@]2(C)[C@@H]3CC[C@H]4[C@H](C)C(=O)C=C[C@@]45C[C@@]35CC[C@]12C)[C@@H](C)COC(=O)CNC(=O)OC(C)(C)C | 14 | 43 | 10 | 
> 1000 µM | > 1000 µM | C=C(C(=O)[C@H](OC(C)=O)[C@@H](C)[C@H]1[C@@H](OC(C)=O)C[C@@]2(C)[C@@H]3CC[C@H]4[C@H](C)C(=O)C=C[C@@]45C[C@@]35CC[C@]12C)[C@@H](C)COC(=O)CCl | 12 | 52 | 19 | 
> 1000 µM | > 1000 µM | C=C(C(=O)[C@H](OC(C)=O)[C@@H](C)[C@H]1[C@@H](OC(C)=O)C[C@@]2(C)[C@@H]3CC[C@H]4[C@H](C)C(=O)C=C[C@@]45C[C@@]35CC[C@]12C)C(C)C | 7.2 | 74 | 19 | 
12 µM | 11 µM | C=C(C(=O)[C@H](OC(C)=O)[C@@H](C)[C@H]1[C@@H](OC(C)=O)C[C@@]2(C)[C@@H]3CC[C@H]4[C@H](C)/C(=N\OC)C=C[C@@]45C[C@@]35CC[C@]12C)[C@@H](C)CO | 0.7 | 3.4 | 24 | 
> 1000 µM | > 1000 µM | C=C(C(=O)[C@H](O)[C@@H](C)[C@H]1[C@@H](OC(C)=O)C[C@@]2(C)[C@@H]3CC[C@H]4[C@H](C)C(=O)C=C[C@@]45C[C@@]35CC[C@]12C)[C@@H](C)COC(=O)CNC(=O)OC(C)(C)C | 4.8 | 47 | 16 | 
4.1 µM | 8.6 µM | C=C(C(=O)[C@H](OC(C)=O)[C@@H](C)[C@H]1[C@@H](OC(C)=O)C[C@@]2(C)[C@@H]3CC[C@H]4[C@H](C)/C(=N\NC(N)=O)C=C[C@@]45C[C@@]35CC[C@]12C)[C@@H](C)CO | 1.4 | 99 | 30 | 
13 µM | 17 µM | C=C(C(=O)[C@H](OC(C)=O)[C@@H](C)[C@H]1[C@@H](OC(C)=O)C[C@@]2(C)[C@@H]3CC[C@H]4[C@H](C)C(=O)CC[C@@]45C[C@@]35CC[C@]12C)[C@@H](C)CO | 0.9 | 45 | 48 | 
60 µM | 48 µM | C=C(C(=O)[C@H](OC(C)=O)[C@@H](C)[C@H]1[C@@H](OC(C)=O)C[C@@]2(C)[C@@H]3[C@H]4O[C@H]4[C@H]4[C@H](C)C(=O)C=C[C@@]45C[C@@]35CC[C@]12C)[C@@H](C)CO | 2.8 | 72 | 15 | 
> 1000 µM | > 1000 µM | C=C(C(=O)[C@H](O)[C@@H](C)[C@H]1[C@@H](OC(C)=O)C[C@@]2(C)[C@@H]3C[C@@H](O)[C@H]4[C@H](C)C(=O)C=C[C@@]45C[C@@]35CC[C@]12C)[C@@H](C)CO | 1.1 | 35 |  | 
> 1000 µM | > 1000 µM | C=C(C(=O)[C@H](OC(C)=O)[C@@H](C)[C@H]1[C@@H](OC(C)=O)C[C@@]2(C)[C@@H]3C[C@@H](O)[C@H]4[C@H](C)C(=O)C=C[C@@]45C[C@@]35CC[C@]12C)[C@@H](C)CO | 5.1 | 31 |  | 
> 1000 µM | > 1000 µM | C=C(C(=O)[C@H](O)[C@@H](C)[C@H]1[C@@H](OC(C)=O)C[C@@]2(C)[C@@H]3CC[C@H]4[C@H](C)C(=O)C=C[C@@]45C[C@@]35CC[C@]12C)C(C)C | 2.4 | 65 | 20 | 
